Data taken from ChEMBL document CHEMBL1121366, “Synthesis and immunological activity of 5,6,6a,8,9,11a-hexahydronaphth[1',2':4,5]imidazo[2,1-b]thiazoles and 5,6,6a,9,10,11a-hexahydroanaphth[2',1':4,5]imidazo[2,1-b]thiazoles” (J Med Chem, 1980).

What was measured:
[1] = tested on: Mus musculus; experiment: Effect on humoral immune response in mice against sheep red blood cells by the plaque-forming cell (PFC/10e6 spleen cells) method in experiment 6 at dose 12 mg/kg; assay type: functional
In short: (§1)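 Male CDF1 (Balb/c × DBA/2Cr) mice, 8-10 weeks old, groups of four, were immunized iv with 1 × 10^8 SRBC in PBS. After 24 h they received a single sc inguinal dose in saline, or as a suspension in saline with 1% Me2SO. Spleens were taken 4 days later and hemolytic plaque-forming cells counted by Cunningham's method. Values are the mean of four mice ± SE, with a paired Student's t test against the control.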

[2] = tested on: Mus musculus; experiment: Tested for increase in foot-pad thickness (mm) by its effect on cellular immune response in mice against sheep red blood cells by DHR method in experiment 15 at dose 12 mg/kg; assay type: functional
In short: (§2)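 Male mice, 8–10 weeks old, ICR strain. Groups of four were sensitized with 1 × 10^8 SRBC in PBS into one hind footpad, with compound given sc in the inguinal region in saline or saline/1% Me2SO. Four days later, 1 × 10^8 SRBC were injected into the other hind footpad. Foot thickness was measured with a dial gauge just before and 24 h after this challenge, and the increase was taken as the difference. Values are the mean of four mice ± SE.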

[3] = tested on: Mus musculus; experiment: Tested for increase in foot-pad thickness (mm) by its effect on cellular immune response in mice against sheep red blood cells by the DHR method in experiment 15 at dose 3 mg/kg; assay type: functional; in short: as §2
[4] = tested on: Mus musculus; experiment: Effect on humoral immune response in mice against sheep red blood cells by the plaque-forming cell (PFC/10e6 spleen cells) method in experiment 6 at dose 3 mg/kg; assay type: functional; in short: as §1
[5] = tested on: Mus musculus; experiment: Tested for increase in foot-pad thickness (mm) by its effect on cellular immune response in mice against sheep red blood cells by DHR method in experiment 17 at dose 12 mg/kg; assay type: functional
In short: (§3)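 Male ICR mice, 8-10 weeks old, groups of four, were sensitized with 1 × 10^8 SRBC in PBS into one hind footpad and dosed sc in the inguinal region, in saline or in saline with 1% Me2SO. Four days later the other footpad was challenged with 1 × 10^8 SRBC. Foot thickness was gauged just before and 24 h after challenge, and the increase was reported as mean of four ± SE.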

[6] = tested on: Mus musculus; experiment: Effect on humoral immune response in mice against sheep red blood cells by the plaque-forming cell (PFC/10e6 spleen cells) method in experiment 8 at dose 3 mg/kg; assay type: functional; in short: as §1
[7] = (§4) Acute lethal dose was determined in mice upon intravenous administration; assay type: ADME, organism-based; conditions: mouse, in vivo
In short: (§5)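 Male mice, 8–10 weeks old, CDF1 (Balb/c × DBA/2Cr). Groups of six dosed once, either iv or sc. Three to five dose levels were chosen from 400, 300, 150, 80, 40, 20 and 10 mg/kg. LD50 was calculated by the Litchfield–Wilcoxon method. Vehicle was saline or saline with 1% Me2SO, depending on compound.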

[8] = tested on: Mus musculus; experiment: Effect on humoral immune response in mice against sheep red blood cells by the plaque-forming cell (PFC/10e6 spleen cells) method in experiment 8 at dose 12 mg/kg; assay type: functional; in short: as §1
[9] = tested on: Mus musculus; experiment: Tested for increase in foot-pad thickness (mm) by its effect on cellular immune response in mice against sheep red blood cells by the DHR method in experiment 17 at dose 3 mg/kg; assay type: functional; in short: as §3
[10] = tested on: Mus musculus; experiment: Effect on humoral immune response in mice against sheep red blood cells by the plaque-forming cell (PFC/10e6 spleen cells) method in experiment 4 at dose 3 mg/kg; assay type: functional; in short: as §1
[11] = tested on: Mus musculus; experiment: Effect on humoral immune response in mice against sheep red blood cells by the plaque-forming cell (PFC/10e6 spleen cells) method in experiment 4 at dose 12 mg/kg; assay type: functional; in short: as §1
[12] = tested on: Mus musculus; experiment: Tested for increase in foot-pad thickness (mm) by its effect on cellular immune response in mice against sheep red blood cells by the DHR method in experiment 13 at dose 3 mg/kg; assay type: functional; in short: as §3
[13] = tested on: Mus musculus; experiment: Tested for increase in foot-pad thickness (mm) by its effect on cellular immune response in mice against sheep red blood cells by DHR method in experiment 13 at dose 12 mg/kg; assay type: functional; in short: as §3
[14] = tested on: Mus musculus; experiment: Effect on humoral immune response in mice against sheep red blood cells by the plaque-forming cell (PFC/10e 6 spleen cells) method in experiment 9 at dose 3 mg/kg; assay type: functional; in short: as §1
[15] = tested on: Mus musculus; experiment: Effect on humoral immune response in mice against sheep red blood cells by the plaque-forming cell (PFC/10e 6 spleen cells) method in experiment 9 at dose 12 mg/kg; assay type: functional; in short: as §1
[16] = tested on: Mus musculus; experiment: Tested for increase in foot-pad thickness (mm) by its effect on cellular immune response in mice against sheep red blood cells by DHR method in experiment 11 at dose 12 mg/kg; assay type: functional; in short: as §3
[17] = tested on: Mus musculus; experiment: Acute lethal dose was determined in mice upon subcutaneous administration; assay type: ADME, organism-based; conditions: in vivo, sc; in short: as §5
[18] = tested on: Mus musculus; experiment: Effect on humoral immune response in mice against sheep red blood cells by the plaque-forming cell (PFC/10e 6 spleen cells) method in experiment 2 at dose 3 mg/kg; assay type: functional
In short: (§6)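 Male ICR mice, 8-10 weeks old, groups of four, were immunized iv with 1 × 10^8 SRBC in PBS. After 24 h they received a single sc inguinal dose in saline, or as a suspension in saline with 1% Me2SO. Splenic hemolytic plaque-forming cells were counted 4 days later by Cunningham's method. Values are the mean of four ± SE, with a paired t test against the control.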

[19] = tested on: Mus musculus; experiment: Effect on humoral immune response in mice against sheep red blood cells by the plaque-forming cell (PFC/10e 6 spleen cells) method in experiment 2 at dose 12 mg/kg; assay type: functional; in short: as §6
[20] = tested on: Mus musculus; experiment: Tested for increase in foot-pad thickness (mm) by its effect on cellular immune response in mice against sheep red blood cells by the DHR method in experiment 11 at dose 3 mg/kg; assay type: functional; in short: as §3
[21] = tested on: Mus musculus; experiment: Tested for increase in foot-pad thickness (mm) by its effect on cellular immune response in mice against sheep red blood cells by DHR method in experiment 10 at dose 3 mg/kg; assay type: functional; in short: as §3
[22] = tested on: Mus musculus; experiment: as §4; assay type: ADME, organism-based; conditions: in vivo; in short: as §5
[23] = tested on: Mus musculus; experiment: Tested for increase in foot-pad thickness (mm) by its effect on cellular immune response in mice against sheep red blood cells by the DHR method in experiment 10 at dose 3 mg/kg; assay type: functional; in short: as §3
[24] = tested on: Mus musculus; experiment: Effect on humoral immune response in mice against sheep red blood cells by the plaque-forming cell (PFC/10e 6 spleen cells) method in experiment 1 at dose 3 mg/kg; assay type: functional; in short: as §1
[25] = tested on: Mus musculus; experiment: Effect on humoral immune response in mice against sheep red blood cells by the plaque-forming cell (PFC/10e 6 spleen cells) method in experiment 1 at dose 12 mg/kg; assay type: functional; in short: as §1

Which PFC [1] does the source give for Brc1ccc2c(c1)C1C(CC2)N=C2SCCN21 (configuration not stated) here?
The PFC was 870.

What about the Increase in footpad thickness [2] of the same compound?
The Increase in footpad thickness was 0.38 mm.

What about the Increase in footpad thickness [3] of the same compound?
The Increase in footpad thickness was 0.35 mm.

And the PFC [4]?
The PFC was 980.

For C[C@@H]1SC2=NC3c4ccccc4CCC3N2[C@@]1(O)c1ccccc1 (some centres not stated), which Increase in footpad thickness [5] is on record?
The Increase in footpad thickness was 0.52 mm.

And the PFC [6]?
Its PFC is 550.

And the LD50 [7]?
Its LD50 is 170 mg/kg.

What about the PFC [8] of the same compound?
Its PFC is 1120.

And the Increase in footpad thickness [9]?
Its Increase in footpad thickness is 0.28 mm.

Which PFC [10] does the source give for Clc1ccc2c(c1)CCC1N=C3SCCN3C21 (configuration not stated) here?
Its PFC is 1880.

What about the PFC [11] of the same compound?
Its PFC is 1700.

What about the Increase in footpad thickness [12] of the same compound?
Its Increase in footpad thickness is 0.27 mm.

What about the Increase in footpad thickness [13] of the same compound?
The Increase in footpad thickness was 0.28 mm.

With CC1=C(c2ccccc2)N2C(=NC3c4ccccc4CCC32)S1 (configuration not stated) as the compound, how does the Increase in footpad thickness [5] read?
Its Increase in footpad thickness is 0.32 mm.

What about the PFC [14] of the same compound?
Its PFC is 740.

And the PFC [15]?
Its PFC is 470.

And the Increase in footpad thickness [9]?
The Increase in footpad thickness was 0.2 mm.

For Clc1ccc2c(c1)CCC1C2N=C2SCCN21 (cis isomer), which PFC [10] is on record?
The PFC was 1560.

And the PFC [11]?
Its PFC is 970.

What about the Increase in footpad thickness [12] of the same compound?
Its Increase in footpad thickness is 0.26 mm.

And the Increase in footpad thickness [13]?
The Increase in footpad thickness was 0.33 mm.

For Brc1ccc2c(c1)C1N=C3SCCN3C1CC2 (cis isomer), which PFC [1] is on record?
The PFC was 1495.

And the Increase in footpad thickness [2]?
The Increase in footpad thickness was 0.45 mm.

What about the Increase in footpad thickness [3] of the same compound?
The Increase in footpad thickness was 0.36 mm.

And the PFC [4]?
The PFC was 960.

With c1ccc2c(c1)CCC1N=C3SCCN3C21 (stereo in doubt) as the compound, how does the Increase in footpad thickness [16] read?
The Increase in footpad thickness was 0.38 mm.

What about the LD50 [17] of the same compound?
The LD50 was 68 mg/kg.

And the LD50 [7]?
Its LD50 is 20 mg/kg.

And the PFC [18]?
The PFC was 1800.

What about the PFC [19] of the same compound?
Its PFC is 1610.

What about the Increase in footpad thickness [20] of the same compound?
The Increase in footpad thickness was 0.37 mm.

For c1ccc2c(c1)CCC1C2N=C2SCCN21 (stereo in doubt), which Increase in footpad thickness [21] is on record?
The Increase in footpad thickness was 0.44 mm.

And the LD50 [17]?
The LD50 was 116 mg/kg.

What about the LD50 [22] of the same compound?
The LD50 was 27 mg/kg.

What about the Increase in footpad thickness [23] of the same compound?
Its Increase in footpad thickness is 0.42 mm.

What about the PFC [24] of the same compound?
Its PFC is 1220.

What about the PFC [25] of the same compound?
The PFC was 860.
